ChEMBL document CHEMBL3588823, “Design, synthesis and biological evaluation of novel 5-oxo-2-thioxoimidazolidine derivatives as potent androgen receptor antagonists” (Eur J Med Chem, 2015)

Test system: LNCaP
Assay: Antiproliferative activity against human LNCAP cells after 3 days
Assay type: functional, cell-based
Conditions: Homo sapiens, LNCaP, 72 h; read-out: IC50
Procedure, shortened: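 LNCaP cells seeded at 10,000 per well in RPMI 1640 with 10% charcoal-stripped serum and 1% AAS, then held 3 days at 37 °C. Medium was then replaced with serial compound dilutions, either without DHT (agonism mode) or with DHT (antagonism mode).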

Row | Compound | IC50
1 | N#Cc1ccc(N2C(=O)[C@]3(CCOC3)N(c3ccc(C(N)=O)c(F)c3)C2=S)cc1C(F)(F)F | 0.0714 µM

Target: T1, Androgen receptor (Homo sapiens, UniProt P10275)
T1 sequence (P10275 whole entry): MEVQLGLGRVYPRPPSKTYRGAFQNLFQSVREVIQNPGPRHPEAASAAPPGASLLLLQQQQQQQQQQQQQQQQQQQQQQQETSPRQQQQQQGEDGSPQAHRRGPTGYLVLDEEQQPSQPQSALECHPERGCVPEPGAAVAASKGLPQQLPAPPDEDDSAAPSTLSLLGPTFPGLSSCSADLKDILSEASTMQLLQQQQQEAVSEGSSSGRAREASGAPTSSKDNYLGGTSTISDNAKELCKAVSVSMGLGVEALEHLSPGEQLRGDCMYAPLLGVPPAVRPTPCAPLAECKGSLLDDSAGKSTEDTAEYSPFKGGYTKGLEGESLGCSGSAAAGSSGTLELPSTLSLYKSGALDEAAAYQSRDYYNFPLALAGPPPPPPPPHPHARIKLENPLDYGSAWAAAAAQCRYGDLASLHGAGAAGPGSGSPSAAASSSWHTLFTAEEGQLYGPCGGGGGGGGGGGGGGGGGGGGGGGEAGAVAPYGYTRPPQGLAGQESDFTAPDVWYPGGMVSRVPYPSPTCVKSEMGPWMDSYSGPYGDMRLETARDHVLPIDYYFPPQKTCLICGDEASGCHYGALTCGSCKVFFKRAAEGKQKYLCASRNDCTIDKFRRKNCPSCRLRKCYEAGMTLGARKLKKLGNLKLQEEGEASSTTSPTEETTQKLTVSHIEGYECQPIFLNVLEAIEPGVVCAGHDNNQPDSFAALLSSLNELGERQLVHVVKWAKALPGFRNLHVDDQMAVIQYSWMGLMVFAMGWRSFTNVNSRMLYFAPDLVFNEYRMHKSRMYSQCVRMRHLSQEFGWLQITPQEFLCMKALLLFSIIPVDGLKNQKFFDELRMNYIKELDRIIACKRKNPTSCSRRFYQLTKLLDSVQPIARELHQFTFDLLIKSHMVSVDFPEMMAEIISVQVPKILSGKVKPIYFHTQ
Assay: Antagonist activity at androgen receptor (unknown origin)
Conditions: not given

Row | Compound | Ki
2 | N#Cc1ccc(N2C(=O)[C@]3(CCOC3)N(c3ccc(C(N)=O)c(F)c3)C2=S)cc1C(F)(F)F | 0.0141 µM

Test system: Rattus norvegicus
Assay: Half life in rat at 5 mg/kg, po
Assay type: ADME, organism-based
Conditions: in vivo
Procedure, shortened: (§1)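 Rats (n = 3) were given a single 5 mg/kg oral dose in 0.5% HPMC. Blood was taken into EDTA tubes at 15 and 30 min and 1, 2, 4, 8 and 24 h. Plasma was obtained by centrifugation and proteins were precipitated with acetonitrile. Bioavailability was calculated against a 1 mg/kg iv dose.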

Row | Compound | t1/2
3 | N#Cc1ccc(N2C(=O)[C@]3(CCOC3)N(c3ccc(C(N)=O)c(F)c3)C2=S)cc1C(F)(F)F | 1.8 h

Test system: not listed separately
Assay: Half life in rat at 1 mg/kg, iv
Assay type: ADME, organism-based
Conditions: in vivo
Procedure, shortened: (§2)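 Rats (n = 3) were given a single 1 mg/kg iv dose in 20% hydroxypropyl-β-cyclodextrin. Blood was taken into EDTA tubes at 5, 15 and 30 min and 1, 2, 4, 8 and 24 h. Plasma was obtained by centrifugation and proteins were precipitated with acetonitrile before analysis.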

Row | Compound | half-life
4 | N#Cc1ccc(N2C(=O)[C@]3(CCOC3)N(c3ccc(C(N)=O)c(F)c3)C2=S)cc1C(F)(F)F | 1.5 h

Test system: not listed separately
Assay: Tmax in rat at 5 mg/kg, po
Assay type: ADME, organism-based
Conditions: in vivo
Procedure, shortened: as §1

Row | Compound | Tmax
5 | N#Cc1ccc(N2C(=O)[C@]3(CCOC3)N(c3ccc(C(N)=O)c(F)c3)C2=S)cc1C(F)(F)F | 2 h

Test system: not listed separately
Assay: Tmax in rat at 1 mg/kg, iv
Assay type: ADME, organism-based
Conditions: in vivo
Procedure, shortened: as §2

Row | Compound | Tmax
6 | N#Cc1ccc(N2C(=O)[C@]3(CCOC3)N(c3ccc(C(N)=O)c(F)c3)C2=S)cc1C(F)(F)F | 4.98 min

Test system: not listed separately
Assay: Cmax in rat at 5 mg/kg, po
Assay type: ADME, organism-based
Parameters: dose 5 mg/kg, route oral
Conditions: in vivo
Procedure, shortened: as §1

Row | Compound | Cmax
7 | N#Cc1ccc(N2C(=O)[C@]3(CCOC3)N(c3ccc(C(N)=O)c(F)c3)C2=S)cc1C(F)(F)F | 261 ng/mL

Test system: not listed separately
Assay: Cmax in rat at 1 mg/kg, iv
Assay type: ADME, organism-based
Parameters: dose 1 mg/kg, route intravenous
Conditions: in vivo
Procedure, shortened: as §2

Row | Compound | Cmax
8 | N#Cc1ccc(N2C(=O)[C@]3(CCOC3)N(c3ccc(C(N)=O)c(F)c3)C2=S)cc1C(F)(F)F | 185 ng/mL

Test system: not listed separately
Assay: AUC (0 to time) in rat at 5 mg/kg, po
Assay type: ADME, organism-based
Conditions: in vivo
Procedure, shortened: (§3)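 Rats (n = 3) received a single 5 mg/kg oral dose in 0.5% HPMC. EDTA blood samples were taken at 15 and 30 min and at 1, 2, 4, 8 and 24 h. Plasma was obtained by centrifugation, mixed with acetonitrile:H2O (1:1 v/v) and precipitated with acetonitrile.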

Row | Compound | AUC
9 | N#Cc1ccc(N2C(=O)[C@]3(CCOC3)N(c3ccc(C(N)=O)c(F)c3)C2=S)cc1C(F)(F)F | 1280 ng·h/mL

Test system: not listed separately
Assay: AUC (0 to time) in rat at 1 mg/kg, iv
Assay type: ADME, organism-based
Conditions: in vivo
Procedure, shortened: (§4)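 Rats (n = 3) given a single 1 mg/kg iv dose in 20% HP-b-CD. Blood was drawn into EDTA tubes at 5, 15 and 30 min and at 1, 2, 4, 8 and 24 h. Plasma was separated by centrifugation, mixed with acetonitrile:H2O (1:1 v/v) and protein-precipitated with acetonitrile.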

Row | Compound | AUC
10 | N#Cc1ccc(N2C(=O)[C@]3(CCOC3)N(c3ccc(C(N)=O)c(F)c3)C2=S)cc1C(F)(F)F | 295 ng·h/mL

Test system: not listed separately
Assay: AUC (0 to infinity) in rat at 5 mg/kg, po
Assay type: ADME, organism-based
Parameters: dose 5 mg/kg, route oral, time infinity
Conditions: in vivo
Procedure, shortened: as §3

Row | Compound | AUC(0-inf)
11 | N#Cc1ccc(N2C(=O)[C@]3(CCOC3)N(c3ccc(C(N)=O)c(F)c3)C2=S)cc1C(F)(F)F | 1390 ng·h/mL

Test system: not listed separately
Assay: AUC (0 to infinity) in rat at 1 mg/kg, iv
Assay type: ADME, organism-based
Parameters: dose 1 mg/kg, route intravenous, time infinity
Conditions: in vivo
Procedure, shortened: as §4

Row | Compound | AUC(0-inf)
12 | N#Cc1ccc(N2C(=O)[C@]3(CCOC3)N(c3ccc(C(N)=O)c(F)c3)C2=S)cc1C(F)(F)F | 303 ng·h/mL

Test system: Rattus norvegicus
Assay: Volume of distribution in rat at 5 mg/kg, po
Assay type: ADME, organism-based
Conditions: in vivo
Procedure, shortened: as §1

Row | Compound | Vd
13 | N#Cc1ccc(N2C(=O)[C@]3(CCOC3)N(c3ccc(C(N)=O)c(F)c3)C2=S)cc1C(F)(F)F | 9.4 L/kg

Test system: not listed separately
Assay: Volume of distribution in rat at 1 mg/kg, iv
Assay type: ADME, organism-based
Conditions: in vivo
Procedure, shortened: as §2

Row | Compound | Vd
14 | N#Cc1ccc(N2C(=O)[C@]3(CCOC3)N(c3ccc(C(N)=O)c(F)c3)C2=S)cc1C(F)(F)F | 7 L/kg

Test system: Rattus norvegicus
Assay: Clearance in rat at 5 mg/kg, po
Assay type: ADME, organism-based
Conditions: in vivo
Procedure, shortened: as §1

Row | Compound | CL
15 | N#Cc1ccc(N2C(=O)[C@]3(CCOC3)N(c3ccc(C(N)=O)c(F)c3)C2=S)cc1C(F)(F)F | 60 mL/min/kg

Test system: not listed separately
Assay: Clearance in rat at 1 mg/kg, iv
Assay type: ADME, organism-based
Conditions: in vivo
Procedure, shortened: as §2

Row | Compound | clearance
16 | N#Cc1ccc(N2C(=O)[C@]3(CCOC3)N(c3ccc(C(N)=O)c(F)c3)C2=S)cc1C(F)(F)F | 55 mL/min/kg

Test system: not listed separately
Assay: MRT (last) in rat at 5 mg/kg, po
Assay type: ADME, organism-based
Conditions: in vivo
Procedure, shortened: as §1

Row | Compound | MRT last
17 | N#Cc1ccc(N2C(=O)[C@]3(CCOC3)N(c3ccc(C(N)=O)c(F)c3)C2=S)cc1C(F)(F)F | 3.1 h

Test system: not listed separately
Assay: MRT (last) in rat at 1 mg/kg, iv
Assay type: ADME, organism-based
Conditions: in vivo
Procedure, shortened: as §2

Row | Compound | MRT last
18 | N#Cc1ccc(N2C(=O)[C@]3(CCOC3)N(c3ccc(C(N)=O)c(F)c3)C2=S)cc1C(F)(F)F | 1.6 h

Test system: not listed separately
Assay: MRT (INF) in rat at 5 mg/kg, po
Assay type: ADME, organism-based
Conditions: in vivo
Procedure, shortened: as §1

Row | Compound | MRT inf
19 | N#Cc1ccc(N2C(=O)[C@]3(CCOC3)N(c3ccc(C(N)=O)c(F)c3)C2=S)cc1C(F)(F)F | 3.7 h

Test system: not listed separately
Assay: MRT (INF) in rat at 1 mg/kg, iv
Assay type: ADME, organism-based
Conditions: in vivo
Procedure, shortened: as §2

Row | Compound | MRT inf
20 | N#Cc1ccc(N2C(=O)[C@]3(CCOC3)N(c3ccc(C(N)=O)c(F)c3)C2=S)cc1C(F)(F)F | 1.8 h

Test system: Rattus norvegicus
Assay: Volume of distribution at steady state in rat at 5 mg/kg, po
Assay type: ADME, organism-based
Conditions: in vivo
Procedure, shortened: as §1

Row | Compound | Vdss
21 | N#Cc1ccc(N2C(=O)[C@]3(CCOC3)N(c3ccc(C(N)=O)c(F)c3)C2=S)cc1C(F)(F)F | 22.3 L/kg

Test system: not listed separately
Assay: Volume of distribution at steady state in rat at 1 mg/kg, iv
Assay type: ADME, organism-based
Conditions: in vivo, read-out: Vdss
Procedure, shortened: as §2

Row | Compound | Vd
22 | N#Cc1ccc(N2C(=O)[C@]3(CCOC3)N(c3ccc(C(N)=O)c(F)c3)C2=S)cc1C(F)(F)F | 6.1 L/kg

Test system: not listed separately
Assay: Oral bioavailability in rat at 5 mg/kg
Assay type: ADME, organism-based
Conditions: in vivo
Procedure, shortened: as §1

Row | Compound | bioavailability
23 | N#Cc1ccc(N2C(=O)[C@]3(CCOC3)N(c3ccc(C(N)=O)c(F)c3)C2=S)cc1C(F)(F)F | 87%
